# Results from ChEMBL document CHEMBL1122508, “Conjugates of catecholamines. 1. N-alkyl-functionalized carboxylic acid congeners and amides related to isoproterenol” (1983).
# Test system: S49
# Test: In vitro biological activity against accumulation of cAMP in S49 cells as relative activity expressed as ratio of KA for isoproterenol to KA for the compound
# Type: functional, Mus musculus
# Summary of the method: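 Wild-type S-49 mouse lymphoma cells resuspended at 2–2.5 × 10^6/mL in DME (13.3 g/L), 20 mM Hepes pH 7.4, 0.1% BSA. Preincubated 10 min at 37 °C without drug, then 6 min with compound; stopped on ice, pellets boiled, cAMP measured by competitive binding. K_A taken from cAMP vs log concentration; ratio uses isoproterenol K_A run at the same time. Each K_A averages ≥3 determinations, each in triplicate.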
row,SMILES,Relative activity
1,CC(CCCCC(=O)Nc1ccccc1C(F)(F)F)NCC(O)c1ccc(O)c(O)c1.Cl (stereo unspecified),0.00025
2,CC(CCCCC(=O)NC1CCCCC1)NCC(O)c1ccc(O)c(O)c1.Cl (stereo unspecified),0.17
3,Cc1ccc(NC(=O)CCC(C)NCC(O)c2ccc(O)c(O)c2)cc1.Cl (stereo unspecified),0.71
4,CC(CCCCC(=O)O)NCC(O)c1ccc(O)c(O)c1 (stereo unspecified),0.00097
5,Cc1ccc(NC(=O)CCCCCC(C)NCC(O)c2ccc(O)c(O)c2)cc1.Cl (stereo unspecified),0.11
6,CC(CCCC(=O)O)NCC(O)c1ccc(O)c(O)c1 (stereo unspecified),0.00068
7,Cc1ccc(NC(=O)CCCC(C)NCC(O)c2ccc(O)c(O)c2)cc1.Cl (stereo unspecified),0.36
8,CC(CCCCC(=O)Nc1cccc(C(F)(F)F)c1)NCC(O)c1ccc(O)c(O)c1.Cl (stereo unspecified),0.98
9,Cc1ccc(N(C)C(=O)CCCCC(C)NCC(O)c2ccc(O)c(O)c2)cc1.Cl (stereo unspecified),73
10,CC(CCCCCC(=O)O)NCC(O)c1ccc(O)c(O)c1 (stereo unspecified),0.00083
11,Cc1ccc(NC(=O)CCCCC(C)NCC(O)c2ccc(O)c(O)c2)cc1.Cl (stereo unspecified),54
12,COc1ccc(NC(=O)CCCCC(C)NCC(O)c2ccc(O)c(O)c2)cc1.Cl (stereo unspecified),3.1
13,CC(CCC(=O)O)NCC(O)c1ccc(O)c(O)c1 (stereo unspecified),0.00016
14,CC(CCCCC(=O)Nc1ccc(C(F)(F)F)cc1)NCC(O)c1ccc(O)c(O)c1.Cl (stereo unspecified),11000
15,CCCCc1ccc(NC(=O)CCCCC(C)NCC(O)c2ccc(O)c(O)c2)cc1.Cl (stereo unspecified),3200
16,CCCCNC(=O)CCCCC(C)NCC(O)c1ccc(O)c(O)c1.Cl (stereo unspecified),0.25
